In the library only some 5.5% were active in any assay of this set; here they are far more common.
HePTP inh: blocks human HePTP tyrosine phosphatase; P35236; recombinant HePTP phosphatase activity, OD absorbance; inhibition, % at 20 µM; hit rate 0.64% among 110,000; AID 521; in the data active = inhibition above about 50%;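 also: plate controls were vehicle for no effect and reference inhibitor for full effect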
Target sequence (P35236 whole entry, looked up): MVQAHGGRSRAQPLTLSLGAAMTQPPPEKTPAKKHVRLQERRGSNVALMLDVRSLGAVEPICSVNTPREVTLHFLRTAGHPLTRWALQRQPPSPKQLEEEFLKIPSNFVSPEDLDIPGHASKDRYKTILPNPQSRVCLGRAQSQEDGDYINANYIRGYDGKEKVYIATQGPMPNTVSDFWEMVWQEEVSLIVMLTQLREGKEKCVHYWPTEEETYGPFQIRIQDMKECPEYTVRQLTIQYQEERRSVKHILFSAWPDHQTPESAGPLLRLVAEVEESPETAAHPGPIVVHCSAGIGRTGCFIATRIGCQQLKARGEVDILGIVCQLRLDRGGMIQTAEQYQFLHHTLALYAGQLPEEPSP
PostGolgi yeast: growth inhibition of a yeast mutant, post-Golgi transport screen; post-Golgi transport phenotypic cell assay; inhibition, % at 10 µM; hit rate 0.9% among 98,000; AID 739;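 also: yeast cells grown in 1536-well plates; yeast grown about 18 h at 30C before absorbance read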
Ecoli tolC: growth inhibitors of E. coli BW25113 tolC mutant | OD615 | growth inhibition, % at 10 µM (by protocol) | hit rate 2.2% among 65,000 | AID 573;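 active = growth inhibition at or above a cutoff equal to the mean over every tested compound plus 3 SD, cut at about 60% in these data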;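 also: growth measured after 20 h incubation at 37 °C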
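Material: E. coli BW25113 ΔtolC::kan, tolC deletion mutant strain. Measure: percent growth inhibition. Schedule: 37 °C, 20 h exposure. Doses: single-point testing at 10 µM. Signal: A615 absorbance measurement. Buffer or medium: kanamycin-containing LB broth (50 µg/mL).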
PostGolgi ctrl: yeast control strain growth, post-Golgi counter-screen; efflux-deficient yeast background strain, growth absorbance A615, 16 h; inhibition, % at 10 µM; hit rate 5% among 98,000
E coli WT exp: blocks growth of wild type E. coli BW25113; growth inhibition, % at 100 µM; OD600 absorbance; hit rate 0.15% among 98,000;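 active = growth inhibition above about 50% at one test dose, limit read from the data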;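 also: growth measured after 20 h incubation at 37 °C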
PLAP act: activators of human placental alkaline phosphatase; P05187; purified PLAP enzyme, luminescent substrate read-out; active compounds read high; activation fold at 20 µM; hit rate 1.2% among 96,000; AID 696; in the data active = activation fold above about 2
* hit, by the source's call; · = not tested or not shown. Rule as the data show it, unless noted: active = inhibition above about 30%; inactive = the rest.

SMILES	HePTP inh	PostGolgi yeast	Ecoli tolC	PostGolgi ctrl	E coli WT exp	PLAP act
Cc1noc(/C=C/c2ccco2)c1S(=O)(=O)N1CCC(C(=O)N2CCc3ccccc3C2)CC1	4	1	10	39*	-20	1.2
CCN1CCN(c2nc(SC)nc3sc4c(c23)CC(C)(C)OC4)CC1	-1	4	2	1	-4	1.6
O=C(O)c1ccc(/C=C/C(=O)c2ccc3c(c2)OCCO3)cc1	-24	·	·	·	·	·
O=C(Nc1ccc(F)cc1)NC1(C(=O)NCc2ccco2)CCCCC1	2	4	-11	32*	-7	0.9
O=C(O)CCN1C(=O)/C(=C/c2cn(-c3ccccc3)nc2-c2cccc([N+](=O)[O-])c2)SC1=S	6	·	·	·	·	·
O=C(Nc1ccc(Cc2ccncc2)cc1)c1ccc(Cl)c([N+](=O)[O-])c1	·	67*	·	78*	3	0.9
CCCOc1ccccc1NC(=O)c1c(-c2ccccc2)noc1C	10	6	72*	15	5	1
O=c1[nH]c(SCc2ccccc2Cl)nc2c1cnn2-c1ccccc1	-5	-13	11	42*	-6	1.4
O=C(c1cc2cc([N+](=O)[O-])ccc2oc1=O)N1CCN(C/C=C/c2ccccc2)CC1	-3	·	·	·	·	·
O=c1[nH]n(-c2cccc3cccnc23)c(=O)c2ccccc12	4	3	-21	7	-5	1.1
CC1CN(S(=O)(=O)c2ccc(C(=O)Nc3nnc(-c4ccc5c(c4)CCCC5)o3)cc2)CC(C)O1 (stereo not given)	-1	-2	97*	21	4	1.9
COc1ccccc1Nc1nc(N)nc(-c2cc3ccccc3o2)n1	-1	-2	-3	2	0	1
O=C(c1cccc([N+](=O)[O-])c1)c1ccc2c(c1)C(=O)NC2=O	104*	·	·	·	·	·
CCOC(=O)c1c(CN2CCN(C)CC2)n(C)c2cc(Br)c(OC)cc12	2	-10	-12	5	5	1.5
CC(=O)Nc1nc2n(n1)C(c1ccccc1)C=C(c1ccccc1)N2 (stereo not given)	-7	-1	-20	0	-6	2.1*
Cc1cc(N)c(-n2cc3c(=O)n(C)c(=O)n(C)c3c2)cc1C	3	4	18	32*	8	1.7
Cc1ccc(NC(=O)c2ccc(-c3nn(C)c(=O)c4ccccc34)cc2)c(C)c1	·	-4	·	41*	-15	1.5
Nn1c(COc2ccccc2)nc2ccccc2c1=O	-9	18	-16	4	3	1
COC(=O)C1=C(C)N(c2ccc(C)c(C)c2)/C(=C\c2ccc(OCC(=O)Nc3ccccc3OC)cc2)C1=O	0	·	·	·	·	·
Cc1ccc(-c2csc3ncn(-n4c(C)ccc4C)c(=O)c23)o1	2	-1	67*	4	-9	1.1
CCOc1ccc(C2Nc3ccccc3NC3=C2C(=O)CC(c2ccccc2)C3)cc1 (stereo not given)	6	·	·	·	·	·
O=[N+]([O-])c1ccc(S(=O)(=O)Nc2ccccc2CO)cc1	-12	·	·	·	·	·
CC1CC(OCC(O)CN2CCN(Cc3ccccc3)CC2)CC(C)(C)C1 (stereo not given)	·	83*	·	32*	15	·
O=C(NCCO)C(=O)NC1CCCCC1	4	·	·	·	·	·
CCCCCOc1ccc(CN2CCOCC2)cc1Cl	-8	95*	28	55*	4	1.4
SMILES	HePTP inh	PostGolgi yeast	Ecoli tolC	PostGolgi ctrl	E coli WT exp	PLAP act
O=C(CCc1ccccc1)N1N=C(c2cccnc2)CC1(O)C(F)(F)F (stereo not given)	4	·	·	·	·	·
N#CC1=C(SCC(=O)c2cc3ccccc3oc2=O)NC(=O)C(C#N)C12CCCC2 (stereo not given)	-2	9	61*	8	-2	1.5
Cc1ccc(-c2csc(-c3cc4ccccc4oc3=O)n2)cc1	-3	·	·	·	·	·
CC1=C(C(=O)Nc2ccccc2)C(c2ccc(F)cc2)N2C(=O)CSC2=N1 (stereo not given)	-4	·	·	·	·	·
C=CCN1C(=O)/C(=C\c2cc3c(cc2Br)OCO3)C(=O)NC1=S	8	·	·	·	·	·
CCOC(=O)C1=C(C)N=c2s/c(=C\c3ccc(OC)cc3)c(=O)n2C1c1ccc(Cl)cc1 (stereo not given)	-4	·	·	·	·	·
COc1ccc(Cn2nnc3c(=O)[nH]c(C(=O)NCCc4ccc(F)cc4)nc32)cc1OC	6	1	21	31*	-11	1.7
Cc1nc(N2CCN(c3ccccc3)CC2)nc2c1C(=O)CC(C)C2 (stereo not given)	-3	0	46	37*	1	1.3
O=[N+]([O-])c1ccc2nc(N3CCOCC3)sc2c1	-6	·	·	·	·	·
O=c1c2ccccc2nc(SCc2cn3ccsc3n2)n1-c1ccc(F)cc1	8	-2	24	52*	32	1.3
O=C1/C(=C\c2ccc(F)cc2)SC(=S)N1CN1CCCCC1	5	·	·	·	·	·
O=[N+]([O-])c1cccc2c1NC(c1ccc(Cl)cc1)C1CC=CC21 (stereo not given)	104*	·	·	·	·	·
COCCn1c(N)c(C(=O)NCc2cccs2)c2nc3ccccc3nc21	10	6	42	32*	0	1.4
CCOc1ccc(C(=O)N(CN2CCCC2=O)c2ccc(C)cc2)cc1	8	·	-13	·	·	·
O=C(c1ccc(Cl)s1)N1CCc2ccccc21	-1	0	2	7	6	0.9
Cc1ccc(-c2nn(-c3ccccc3)cc2CSC(=N)N)cc1	·	9	·	27	98*	0.4
COc1ccc(-n2cnc3cc(NCc4cccs4)ccc32)cc1	6	8	98*	13	-12	1.2
Cc1nn(C(=O)c2ccnn2C)c(C)c1Br	7	·	·	·	·	·
Clc1ccc(N2CCN(N=Cc3cccc4ccccc34)CC2)cc1	7	·	·	·	·	·
CC1CCCN(C(=O)c2ccccc2NC(=O)c2ccc(Cl)cc2)C1 (stereo not given)	-4	·	·	·	·	·
CC1CCN(c2ncnc3c2cnn3-c2ccccc2)CC1	11	5	49	32*	-6	0.9
COC(=O)CNC(=O)CNC(=O)c1nn(-c2ccc(OC)c(Cl)c2)c(=O)c2ccccc12	·	14	·	35*	-4	1.2
COc1cccc(C2=CC(c3ccc(C)cc3)n3ncnc3N2)c1 (stereo not given)	-5	-19	20	0	2	1.3
O=C(O)c1cc(N2C(=O)C=CC2=O)ccc1Cl	50*	·	·	·	·	·
CCCNC(=O)c1c(-c2ccccc2)noc1C	-1	·	·	·	·	·
SMILES	HePTP inh	PostGolgi yeast	Ecoli tolC	PostGolgi ctrl	E coli WT exp	PLAP act
O=S(=O)(c1ccc(Oc2ccc(Br)cc2F)nc1)N1CCCCC1	-2	0	1	37*	-1	·
O=C(Cc1ccc(Cl)cc1)Nc1ccc(N2CCN(C(=O)c3ccco3)CC2)c(Cl)c1	1	-6	46	60*	-21	2.4*
COc1ccc(S(=O)(=O)NCCSC(C)(C)C)c(Cl)c1Cl	·	1	·	31*	5	0.7
O=C(Nc1nnc(N2CCCCCC2)s1)c1cc(-c2ccc(Br)cc2)on1	7	-6	17	9	-7	1.2
COC(=O)c1c(C(=O)OC)c(-c2ccc(Cl)c(Cl)c2)n2c1CCC2	·	1	·	36*	-7	1.3
CCOc1ccc(S(=O)(=O)Nc2ccc(Cl)cn2)c(C)c1C	19	-14	32	-3	-5	1
Cc1ccc(NC(=S)NNC(=O)c2c([N+](=O)[O-])c(C)nn2C)cc1	·	0	·	3	3	2.5*

High-throughput results as filed in PubChem.
